Source: paper PMC3742633 (Molecular cancer therapeutics, 2013)

Columns and labels:
Jurkat or H522 cells = assay: 2-[1-14C]-deoxy-D-glucose uptake; format: cell-based, human; details: three hours exposure, Jurkat and H522
Method in brief: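 Jurkat or H522 cells in RPMI 1640 + 10% FCS + 50 μg/ml gentamycin at 100,000/ml, treated immediately with DMSO vehicle or test compound for 3 h. Washed in glucose-free RPMI, 30 min with inhibitor, then 1 h with 14C-2-deoxyglucose (0.1 μCi/μl stock). Ice-cold washes, 0.5% SDS lysis, scintillation counting; counts normalized to BCA protein.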

[1] = target: recombinant human PFKFB3 protein (Homo sapiens, UniProt Q16875); assay: Recombinant PFKFB3 kinase assay; format: biochemical
Jurkat and H522 cells [2] = assay: Intracellular ATP bioluminescence assay; format: cell-based, human; details: three hours exposure, Jurkat and H522
Method in brief: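 After plating at 1×10^5 cells/well (24 h, 37°C, 5% CO2) and 3 h test compound exposure, adherent cells were washed with cold PBS, lysed in passive lysis buffer and scraped. One freeze (−80°C)/thaw (37°C) cycle, cleared at 4°C. ATP read by firefly luciferase/D-luciferin luminescence at 560 nm against an ATP standard curve, as nmol/mg BCA protein.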

[3] = test system: Jurkat T cell leukemia cells; details: previous studies; cited from earlier work
[4] = test system: Jurkat T cell leukemia cells; assay: Annexin V / propidium iodide flow cytometry; format: cell-based, human; details: 20 μM, five hours
[5] = test system: H522 human lung adenocarcinoma cells; assay: Cell viability, trypan blue exclusion; format: cell-based; details: NCI-H522, 48 h, read-out: IC50 cytotoxic effects (viability)
[6] = test system: Jurkat T cell leukemia cells; assay: Cell viability, trypan blue exclusion; format: cell-based; details: Homo sapiens, 48 h, read-out: IC50 cytotoxic effects (viability)
Jurkat and H522 cells [7] = assay: F26BP measurement in cells; format: cell-based, human; details: three hours exposure
Method in brief: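 Cells plated at 1×10^5/well, 24 h in RPMI or DMEM (5% CO2, 37°C), then exposed to test compound for 3 h. Cells triturated, washed twice in PBS, dissolved in […] NaOH. F26BP measured by coupled enzyme reaction and normalized to BCA protein. Triplicate or quadruplicate; unpaired two-tailed t-test.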

[8] = Pharmacokinetic profile after IV administration; format: in vivo, female C57Bl/6 mice; details: plasma
Method in brief: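 Test compound was given IV to female C57Bl/6 mice, with 8 time points and 3 animals per time point. Plasma was extracted with acetonitrile and analysed by LC-MS/MS on a polar reverse-phase column with a 0.5% formic acid acetonitrile/water mobile phase. Tmax, Cmax, volume of distribution, half-life, clearance, AUCs and MRT were calculated from the concentration–time data.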

[9] = female, C57Bl/6, mouse, iv, 5 mg/kg

Sequence of recombinant human PFKFB3 protein (Q16875 whole entry): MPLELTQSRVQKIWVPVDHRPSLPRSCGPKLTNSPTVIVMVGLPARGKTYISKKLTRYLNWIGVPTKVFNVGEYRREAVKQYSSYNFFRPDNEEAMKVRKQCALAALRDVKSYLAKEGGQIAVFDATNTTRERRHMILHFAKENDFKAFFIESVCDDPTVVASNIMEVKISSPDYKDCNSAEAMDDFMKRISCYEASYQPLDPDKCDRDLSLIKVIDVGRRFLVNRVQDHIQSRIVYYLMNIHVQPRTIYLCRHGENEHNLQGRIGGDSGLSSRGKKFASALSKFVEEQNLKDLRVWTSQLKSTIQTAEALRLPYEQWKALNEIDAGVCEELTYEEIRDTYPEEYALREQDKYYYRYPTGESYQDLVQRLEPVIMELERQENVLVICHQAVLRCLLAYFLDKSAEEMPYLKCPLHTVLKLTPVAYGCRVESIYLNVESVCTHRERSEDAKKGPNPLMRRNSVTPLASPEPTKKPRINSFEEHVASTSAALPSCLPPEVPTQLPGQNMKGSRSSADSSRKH

In the case of O=C(C=Cc1cccnc1)c1ccncc1 [3PO, 3-(3-pyridinyl)-1-(4-pyridinyl)-2-propen-1-one, reference compound], the “effect on glucose uptake (14C-2DG)” value (Jurkat or H522 cells) is reported as “reduced”, the IC50 [1] is reported as 22.9 µM and the “effect on intracellular ATP” value (Jurkat and H522 cells [2]) is reported as “reduced”. The “concentrations that caused cell death” value [3] was greater than 10 µM, the “cells undergoing early apoptosis (Annexin V+/PI−)” value [4] was “increased” and the IC50 [5] was 5.57 µM. For the same compound, the IC50 [6] was 7.2 µM, the “effect on F26BP” value (Jurkat and H522 cells [7]) was “reduced” and the AUC0-inf ([8]; IV, C57Bl/6 mice) was 36 ng/h/mL. The Cmax [8, 9] was 113 ng/mL, the clearance [8, 9] was 2310 mL/min/kg and the half-life [8, 9] was 18 min.
